Only some compounds are listed: those with a hit (about 4.2% of all), similar ones and a draw of the others.
HDAC3 inh – human HDAC3 inhibition. inhibition, % at 8.3 µM. recombinant HDAC3, fluorogenic peptide/trypsin coupled, fluorescence. hit rate 0.15% among 320,000; in the data active = inhibition above about 26%, passing the limit was not always enough
Target sequence (O15379 whole entry, looked up): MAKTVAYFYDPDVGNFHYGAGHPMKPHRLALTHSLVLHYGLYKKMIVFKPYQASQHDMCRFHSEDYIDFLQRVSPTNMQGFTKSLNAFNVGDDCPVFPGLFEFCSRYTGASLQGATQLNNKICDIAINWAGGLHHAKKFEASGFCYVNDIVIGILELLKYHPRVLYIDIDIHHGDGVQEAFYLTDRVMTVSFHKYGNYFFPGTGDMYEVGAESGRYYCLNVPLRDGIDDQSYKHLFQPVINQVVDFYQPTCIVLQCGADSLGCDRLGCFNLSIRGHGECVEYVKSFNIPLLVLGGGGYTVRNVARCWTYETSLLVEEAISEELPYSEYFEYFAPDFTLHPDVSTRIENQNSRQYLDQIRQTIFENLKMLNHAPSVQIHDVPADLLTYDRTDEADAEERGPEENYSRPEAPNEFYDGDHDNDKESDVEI
SENP1 FRET inh – SENP1 (human) catalytic domain inhibition. recombinant SENP1 catalytic domain, CyPet-SUMO1-YPet FRET cleavage. inhibition, % at 10 µM. hit rate 0.21% among 360,000;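 active = inhibition at least 30% at 10 µM, raw YFP signal under a set limit, fluorescence ratio 0.5 to 1.5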;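 note: 0% = enzyme with DMSO and 100% = no enzyme wells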
Target sequence (Q9P0U3 419-644 limits assumed): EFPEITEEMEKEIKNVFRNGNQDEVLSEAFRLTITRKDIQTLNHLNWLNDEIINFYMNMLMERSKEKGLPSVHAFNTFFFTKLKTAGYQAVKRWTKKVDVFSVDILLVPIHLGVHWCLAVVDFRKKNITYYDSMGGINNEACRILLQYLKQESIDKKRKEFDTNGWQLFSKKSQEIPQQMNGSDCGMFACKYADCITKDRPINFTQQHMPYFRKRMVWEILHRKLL
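Controls: no-enzyme wells low, DMSO-plus-enzyme wells high control. Test system: human recombinant His6-tagged SENP1 catalytic domain enzyme. Reagent: SFCypet-SUMO1-SFYpet FRET protein substrate, 25 nM final. Doses: one dose per compound, 10 µM, 0.5% DMSO. Detection: FRET, CFP and YFP emission. Timing: 50 min reaction at room temperature.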
M18AAP inhibitor – PfM18AAP enzyme inhibition. AID 1822. recombinant PfM18AAP, H-Glu-NHMec fluorogenic cleavage. hit rate 1.2% among 290,000. inhibition, % at 7.35 µM;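 active = inhibition above the campaign mean inhibition over all tested compounds plus 3 SD, cut at about 28% in these data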;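 note: 0% = plate median of test compound wells and 100% = 2 mM ZnCl2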
AHR activator – activates the human aryl hydrocarbon receptor | P35869 | AHR-responsive luciferase reporter cells, luminescence | activation, % at 5 µM | hit rate 2.5% among 320,000 | AID 2796; in the data active = activation above about 47%;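 note: 0% = vehicle wells and 100% = reference agonist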
FXN GAA850 act – frataxin GAA850 promoter activation | HEK293 lucGAA850 FXN promoter luciferase reporter, 24 h; percent of 10 µM SAHA response | hit rate 0.56% among 360,000 | activation, % at 6 µM;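 active = activation above the average of all compounds screened plus 3 SD, cutoff fixed separately per campaign, cut at about 7.5% in these data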;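 note: 0% = DMSO wells and 100% = 10 µM SAHA wells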
Fh CTSL1 inh – cathepsin L1 inhibition, PFM18AAP counter-screen | recombinant F. hepatica cathepsin L1, Z-Leu-Arg-MCA fluorescence | inhibition, % at 5.96 µM | hit rate 0.49% among 300,000 | AID 1906;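 active = inhibition above the mean of all tested compounds plus 3 SD, set per screening campaign, cut at about 17% in these data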;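 note: 0% = plate median of test compound wells and 100% = 1 µM Z-Phe-Ala-diazomethylketone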
SENP1 inh conf – SENP1 (human) inhibition, single concentration confirmation; shares compounds with SENP1 FRET inh; recombinant SENP1, CyPet-SUMO1-YPet FRET cleavage; inhibition, % at 10 µM; hit rate 34% among 520; AID 651678; in the data active = inhibition mostly above about 35%, no sharp cut-off; inactive = mostly below about 32%;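 note: 0% = enzyme with DMSO and 100% = no enzyme control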
SENP1 kin conf – confirmation of human SENP1 SUMO protease inhibitors, kinetic; shares compounds with SENP1 FRET inh; recombinant SENP1, CyPet-SUMO1-YPet FRET kinetic cleavage; inhibition, % at 10 µM; hit rate 26% among 520; AID 651690; in the data active = inhibition mostly above about 32%, no sharp cut-off; inactive = mostly below about 29%;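 note: 0% = DMSO with enzyme and 100% = no enzyme substrate only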
* hit, by the source's call; · = not tested or not shown.

SMILES	HDAC3 inh	SENP1 FRET inh	M18AAP inhibitor	AHR activator	FXN GAA850 act	Fh CTSL1 inh	SENP1 inh conf	SENP1 kin conf
O=C(Nc1cc(C(F)(F)F)ccc1Cl)c1ccncc1	4	4	6	-3	0	-3	·	·
NC(=O)CCC(C(=O)O)N1C(=O)c2ccc(O)cc2C1=O (centres undefined)	0	44*	-2	0	5	-5	37*	24
COc1cc(/C=C2/SC(=S)N(C)C2=O)ccc1OC(=O)c1ccco1	0	34*	3	14	3	1	32	27
S=C(NCc1ccccc1)NCc1ccc(CNC(=S)NCc2ccccc2)cc1	4	3	-3	5	0	-6	·	·
Cc1ccc(-c2cc3c(nn2)-c2ccccc2C3=O)cc1	-2	2	3	5	-10	0	·	·
Cn1c(=NC(=O)C2CCCCC2)sc2cc([N+](=O)[O-])ccc21	-2	2	-9	2	0	3	·	·
CCOC(=O)NC(=O)CSc1nc(C)cc(C(F)(F)F)c1C#N	-7	39*	2	15	3	2	9	13
Cc1cc2ncn(/N=C/c3cccnc3)c2cc1C	4	1	6	26	1	1	·	·
COc1ccc(C(=O)Nc2ccc3c(c2)C(=O)c2ccccc2C3=O)cc1OC	0	-1	-3	1	3	5	·	·
CCN(CC)c1nc2cc(C)ccc2cc1/C=C(\C#N)C(N)=O	7	79*	-3	18	2	1	58*	33
CCN1C(=O)c2cccc3c(NC(=O)C4CCCCC4)ccc1c23	3	40*	-3	6	-1	3	20	30*
Cc1cccc(C(=O)NN2C(=O)C3C(c4ccccc4)C=CC(c4ccccc4)C3C2=O)c1 (centres undefined)	1	64*	-4	-1	2	2	13	7
COc1cc(Cn2c3ccc(NC(=O)CC(C)C(F)(F)F)cc3c(=O)n2C)ccc1F (centres undefined)	·	31*	·	·	-2	·	9	10
O=c1ccn(CCc2c[nH]c3ccccc23)c2c1CCCC2	0	-5	-13	-4	1	2	·	·
O=C(CN1C(=O)/C(=C\C=C\c2ccccc2)SC1=S)Nc1ccc(F)cc1	-5	66*	5	3	2	4	63*	41*
N#CCSc1ccccc1NC(=O)COc1ccc(-c2nnco2)cc1	·	34*	·	33	0	·	3	10
Cc1noc(NS(=O)(=O)c2ccc(NC(=O)c3cccc(S(=O)(=O)Nc4ccccc4F)c3)cc2)c1C	-4	1	·	-2	-1	·	·	·
Cc1ccccc1CCNC(=O)C1CCC(=O)N(CCc2cccc(F)c2)C1 (centres undefined)	·	1	1	·	2	·	·	·
COc1ccccc1N(CC(O)Cn1c2ccccc2c2ccccc21)S(=O)(=O)c1ccccc1 (centres undefined)	16	3	2	45	-1	4	·	·
COc1ccc(/C=C(\C#N)c2cc(OC)c(OC)cc2[N+](=O)[O-])cc1	-1	-1	5	13	2	-3	·	·
CCc1ccc2nc(SCC(=O)Nc3ccccc3N3CCOCC3)c(C#N)cc2c1	·	48*	-12	-3	1	-3	21	17
Cc1cc(C)c2c(c1)/C(=N\N=c1\sc3ccccc3n1C)C(=O)N2	·	37*	-2	17	2	-1	2	4
CCN(C(=O)CSc1nnc(-c2cccc(Cl)c2)n1N)c1c(N)n(Cc2ccccc2)c(=O)[nH]c1=O	·	-14	·	·	0	·	·	·
COc1cc(SC#N)ccc1N=Cc1c(C)[nH]n(-c2ccc(C)cc2C)c1=O	4	67*	-2	8	-3	4	38*	34*
CCN1C(=O)[C@@H]2[C@@H](c3ccc(-c4cc(C(C)=O)cs4)cc3)N3CCC[C@@]3(C(=O)OC)[C@@H]2C1=O	·	2	·	·	-2	·	·	·
SMILES	HDAC3 inh	SENP1 FRET inh	M18AAP inhibitor	AHR activator	FXN GAA850 act	Fh CTSL1 inh	SENP1 inh conf	SENP1 kin conf
CCn1c(=S)sc2c(=O)n(CC(=O)Nc3cc(OC)ccc3OC)c(C)nc21	9	2	5	5	0	0	·	·
COc1ccccc1N=Nc1c(C)[nH][nH]c1=O	12	7	-2	-1	3	3	·	·
COc1cccc(N=Cc2ccc(O)cc2O)c1	-1	36*	9	1	-1	4	17	11
CCn1c(C)nc2cc(C(=O)N/N=C/c3ccc(N4CCOCC4)cc3)ccc21	0	35*	6	-5	0	10	28	26
Cc1ccc(C(NC(=O)C2CCN(CCOc3ccccc3)CC2)c2ccccn2)cc1 (centres undefined)	·	-4	·	·	0	·	·	·
N#C/C(C(N)=O)=C1/SC(Cc2ccc(F)cc2)C(=O)N1c1ccccc1 (centres undefined)	-6	70*	3	10	0	0	-4	2
Cc1cccc(C)c1NC(=O)C1C(c2ccccc2)=Nc2ccccc2N1C(=O)c1cnccn1 (centres undefined)	·	37*	·	·	·	·	16	15
COc1cc(OC)cc(C(=O)NNC(=O)c2cc(=O)[nH]c3ccccc23)c1	0	-1	·	3	0	-2	·	·
Cc1cc(C)n2c(Nc3c(C)cccc3C)c(-c3ccccn3)nc2n1	·	63*	·	·	·	·	29	16
Cc1ccc(C(=O)Nc2ccc3c(c2)OCO3)cc1	-2	-1	-8	43	-4	-1	·	·
COc1ccc2nc(SCC(=O)Nc3cc(C)on3)c(C#N)cc2c1	-2	48*	2	0	1	-1	-37	13
COC(=O)c1ccc(N/N=C/c2cc([N+](=O)[O-])cc(OC)c2O)cc1	-6	49*	2	4	0	5	5	-1
CCOC(=O)CNc1c(-c2ccccc2)nc2ccc(Cl)cn12	-1	-32	2	13	3	-1	·	·
O=C(c1ccc(Cl)cc1)c1cccc(O)c1	·	-1	·	·	-1	·	·	·
CC1(C(=O)Nc2ccc3c(c2)OCCO3)CCN1C(=O)C1(c2ccc(Cl)cc2)CC1 (centres undefined)	·	-1	·	·	-4	·	·	·
COc1ccc(N2CCN(C(=O)CN3C(=O)NC4(CCCCCC4)C3=O)CC2)cc1	6	3	·	2	1	·	·	·
CCOCCCNS(=O)(=O)c1ccc(NC(=O)CN2C(=O)c3ccccc3C2=O)cc1	-2	29*	-9	-2	-1	0	1	-2
O=[N+]([O-])c1ccc(N=Nc2ccc(O)c3ccccc23)cc1	·	-17	·	·	-1	·	·	·

Screening results deposited in PubChem BioAssay by several laboratories.
